An excerpt weighted towards active compounds, which were near 1.7% of everything screened.
PLC-gamma1 inh = inhibitors of human phospholipase C gamma1. P19174. purified PLC-gamma1, fluorogenic substrate, fluorescence. inhibition, % at 12.2 µM. 0.84% of 370,000 active; in the data active = inhibition above about 9.5%
UCH37 DUB inh = blocks the human deubiquitinase UCH37. purified proteasome/UCH37, Ub-AMC cleavage fluorescence. AID 588478. inhibition, % (test concentration not listed). 0.33% of 330,000 active. Q9Y5K5;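 active = mean inhibition over replicate wells above about 20%, limit read from the data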;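 also: 0% = compound-free wells with enzyme and 100% = wells lacking proteasome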
Target sequence (Q9Y5K5 whole entry, looked up): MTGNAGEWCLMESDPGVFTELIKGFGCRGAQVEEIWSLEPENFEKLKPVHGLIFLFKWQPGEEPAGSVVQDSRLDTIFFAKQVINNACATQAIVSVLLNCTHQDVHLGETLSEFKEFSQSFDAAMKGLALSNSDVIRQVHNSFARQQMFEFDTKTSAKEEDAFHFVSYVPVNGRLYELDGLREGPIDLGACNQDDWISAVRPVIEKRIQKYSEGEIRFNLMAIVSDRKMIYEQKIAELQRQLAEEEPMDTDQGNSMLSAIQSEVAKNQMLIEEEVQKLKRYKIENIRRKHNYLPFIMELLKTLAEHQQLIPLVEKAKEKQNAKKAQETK
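Material: Human UCH37 enzyme supplied as purified proteasome complex | Schedule: 30 min preincubation with enzyme, 25 min cleavage at room temperature | Detection: AMC fluorescence 355/460 nm | Measure: % inhibition of Ub-AMC cleavage fluorescence | Controls: Wells without proteasome as full block, compound-free enzyme plus substrate as uninhibited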
PLC-beta3 inh = blocks human PLC-beta3 enzyme activity. 0.18% of 370,000 active. Q01970. Purified PLC-beta3, fluorogenic substrate, fluorescence. inhibition, % at 12.2 µM; in the data active = inhibition above about 11%;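 also: 0% = median of compound wells on plate and 100% = full blocker control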
Rpn11 block = Rpn11 (human) deubiquitinase inhibition; human 26S proteasome, Ub4-pepOG fluorescence polarization; 20S core pre-blocked with epoxomicin; inhibition, % at 20 µM; 0.59% of 360,000 active; AID 588493;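 active = inhibition at 20 µM, scaled to each plate's controls, above about 33%, limit read from the data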
Target sequence (O00487 whole entry, looked up): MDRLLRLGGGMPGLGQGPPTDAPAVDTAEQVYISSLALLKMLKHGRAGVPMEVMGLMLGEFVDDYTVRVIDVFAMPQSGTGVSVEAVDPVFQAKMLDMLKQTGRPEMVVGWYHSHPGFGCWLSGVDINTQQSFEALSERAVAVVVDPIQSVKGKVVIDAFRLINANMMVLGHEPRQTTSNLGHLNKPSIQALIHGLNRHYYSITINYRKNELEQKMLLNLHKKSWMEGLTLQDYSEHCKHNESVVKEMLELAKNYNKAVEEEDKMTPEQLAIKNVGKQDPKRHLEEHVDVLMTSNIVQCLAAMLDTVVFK
Rpn11 confirm = Rpn11 inhibition confirmation, single concentration | 29% of 1,900 active | purified human 26S proteasome, Ub4-pepOG fluorescence polarization; proteasome pretreated with epoxomicin | shares compounds with Rpn11 block | inhibition, % at 20 µM
MMP-2 inh = blocks human MMP-2, flagging nonselective RPN11 hits | inhibition, % at 20 µM | recombinant MMP-2, FRET peptide cleavage fluorescence | 4% of 1,900 active | AID 602330 | shares compounds with Rpn11 block;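 also: human MMP-2 activated beforehand with APMA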
Thrombin inh = counter-screen for RPN11 inhibitors: inhibition of bovine thrombin; shares compounds with Rpn11 block; bovine thrombin cleavage of Ub4-pepOG, fluorescence polarization; inhibition, % at 20 µM; 13% of 1,900 active;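 active = mean inhibition at least 40% at 20 µM, or signal 3 deviations below plate average, so some actives read negative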;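 also: plate controls were thrombin with DMSO for no effect and buffer wells lacking thrombin for full effect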
* = called active by the depositor; i = inactive; / = no result shown; + = active, no number. Rule as the data show it, unless noted: active = inhibition above about 40%; inactive = the rest.

SMILES	PLC-gamma1 inh	UCH37 DUB inh	PLC-beta3 inh	Rpn11 block	Rpn11 confirm	MMP-2 inh	Thrombin inh
CCCCC(O)(CCCC)C(=O)NN(C(=O)OCC)c1ccccc1	-1	3	0	0	/	/	/
CCN(CC)c1ccc(C=C2C(=O)OC(c3ccccc3)OC2=O)cc1 (stereo not drawn)	-2	6	2	77*	77*	6	76*
COc1ccc(COC(=O)NN=C(C)CC(=O)NCc2ccc(Cl)cc2)cc1	/	1	/	/	/	/	/
Fc1ccc(C=NNc2nc(-c3cccnc3)nc3ccccc23)cc1	/	0	/	/	/	/	/
O=C1NC(=S)NC1=Cc1ccc2c(c1)CCC2	2	/	-3	46*	-13	29	-14
Nc1c(C(=O)N/N=C/c2cccnc2)oc2nc(-c3ccccc3)cc(-c3ccco3)c12	-97	/	-149	62*	-51	-81	+
CC(=NNc1nc(-c2ccccc2)c(CC(=O)O)s1)c1ccccc1	/	8	/	/	/	/	/
COc1ccc(NC(=O)COc2ccc(C=NO)cc2OC)cc1	/	3	/	/	/	/	/
Cc1ccc(C)c(S(=O)(=O)c2c(C)cc(C)nc2Cl)c1	-2	2	-5	-3	/	/	/
CC(=NNc1ccccc1[N+](=O)[O-])c1ccccc1O	/	-1	/	/	/	/	/
Cc1ccccc1N=Nc1c(O)[nH]c2ccccc12	-6	6	-18	7	/	/	/
C[N+]1(C)CC[C@H](OC(=O)[C@@](O)(c2ccccc2)C2CCCC2)C1	1	3	3	-6	/	/	/
O=C(COc1ccc(C=NNS(=O)(=O)c2ccccc2)cc1)Nc1ccccc1	/	3	/	/	/	/	/
COc1ccc(NC(=O)CC2C(=O)N(C)C(=S)N2Cc2ccco2)cc1 (stereo not drawn)	2	5	3	-12	/	/	/
Brc1ccc(-c2nnc3ccc(N4CCN(c5ccccc5)CC4)nn23)cc1	/	-16	/	62*	-5	-28	-16
CN(C)CCN(C(=O)/C=C/c1cccs1)c1nc2c(F)cc(F)cc2s1	3	-24	5	73*	27	-56	7
COc1ccc(Cc2c(-c3ccc(C)cc3)nc3c(C)cc(Br)cn23)c(C)c1	-10	/	-16	49*	22	16	13
CC(=NNC(=O)c1nnn(-c2nonc2N)c1CN(C)c1ccccc1)c1ccc(O)cc1	/	5	/	/	/	/	/
COc1cc(C=C(c2nc3ccccc3s2)c2nc3ccccc3s2)ccc1O	-63	6	-64	61*	5	-28	4
N#C/C(=C\c1ccc(Cl)cc1)c1nc(-c2ccco2)cs1	-4	3	-5	1	/	/	/
Fc1ccccc1COc1ccc(C=NNC(=S)NCc2ccccc2)cc1	/	7	/	/	/	/	/
Cc1cccn2c(=O)c3cc(C(=O)NC4CCCC4)c(=N)n(C4CCCC4)c3nc12	-382	i	-485	134*	2	-37	-1
O=C(Nc1ccnc(=O)[nH]1)c1sc2ccccc2c1Cl	-6	0	-7	41*	3	16	-8
CCS(=O)(=O)N1N=C(c2cccs2)CC1c1cc2cc(C)ccc2nc1Cl (stereo not drawn)	-10	1	-19	64*	34	-9	24
Cc1ccc(S(=O)(=O)NCCSc2nncn2C)cc1	2	4	-6	-2	/	/	/
SMILES	PLC-gamma1 inh	UCH37 DUB inh	PLC-beta3 inh	Rpn11 block	Rpn11 confirm	MMP-2 inh	Thrombin inh
CCc1ccc2nc(SCC(=O)N3CC(=O)Nc4ccccc43)c(C#N)cc2c1	2	3	0	-9	/	/	/
CCCC1=NN2C(=N)/C(=C\c3ccc(SCc4ccco4)o3)C(=O)N=C2S1	/	/	/	124*	40*	-5	23
COc1ccc(C=NN2C(=O)C3C4C=CC(C4)C3C2=O)cc1[N+](=O)[O-] (stereo not drawn)	/	6	/	/	/	/	/
Cc1cccc(NC(=O)c2sc3nc(-c4ccccc4)cn3c2C)n1	-44	-46	-59	55*	9	-29	-7
COC(=O)c1c(-c2cccnc2)csc1NC(=O)c1cc(C)on1	-23	1	-27	76*	53*	-18	32
O=C(c1ccco1)N1CCN(c2ncnc3c(-c4ccccc4)nsc23)CC1	-4	-9	-4	102*	5	-6	-4
CCn1c2ccccc2c2cc(C=NNC(=O)c3ccncc3)ccc21	/	-7	/	/	/	/	/
Cc1ccc(NC(=S)NCCC(c2ccccc2)c2ccccc2)c(C)c1	5	4	-2	2	/	/	/
CCCc1nc2c3ccccc3ccn2c1Cc1ccc(C)cc1	-8	/	-11	43*	35	25	19
COc1ccc(CNC(=O)C(C)OC(=O)c2cccn2C)cc1 (stereo not drawn)	2	-1	-1	+	-3	11	-13
S=c1[nH]nc(-c2cc(-c3ccccc3)n[nH]2)n1/N=C/c1cccc(Cl)c1	-1	/	-7	177*	157*	19	81*
CCOc1ccccc1NC(=O)N1CCCC1C(=O)NCc1cccs1 (stereo not drawn)	2	-1	-3	-1	/	/	/
CC1(C)Cc2c(sc(NC(=O)COc3cccc4ccccc34)c2C#N)C(C)(C)N1	8	5	-9	54*	33	-112	1
CSc1ccc(C=NN2CCN(Cc3ccc(C)cc3C)CC2)cc1	/	1	/	/	/	/	/
Cc1nc(N2CCCCC2)nc(N2CCCCC2)c1C=O	-8	5	-14	58*	25	-61	-4
Cc1ccc(CS(=O)Cc2ccc(C(=O)NCc3cccs3)o2)cc1 (stereo not drawn)	3	-1	-9	64*	-10	-1	-18
COc1ccc2[nH]cc(/C=C/c3cc[n+](C)cc3)c2c1	-54	17	-71	116*	114*	-66	114*
FC(F)(F)c1ccccc1Cc1c(-c2cccc(Br)c2)nc2c3ccccc3ccn12	-19	/	-32	42*	10	-2	11
Cc1cc(C)c(S(=O)(=O)n2ccc(-c3ccc(OCCN(C)c4ccccn4)cc3)n2)c(C)c1	0	2	-3	92*	-39	-14	-13
COc1ccc(C=NNC(=O)c2cccc([N+](=O)[O-])c2)cc1OS(=O)(=O)c1ccc(C)cc1	/	5	/	/	/	/	/
CN(C)CCOC(=O)C12CC3(C)CC(C)(CC(C)(C3)C1)C2	2	7	2	-1	/	/	/
CC(=O)Nc1ccc(S(=O)(=O)NN=Cc2ccc(C)s2)cc1	/	4	/	/	/	/	/
Cc1ccc(NC(=O)c2cccc(C(=O)Nc3ccc(C)cc3C(=O)O)c2)c(C(=O)O)c1	5	12	-8	14	/	/	/
CC(=NNS(=O)(=O)c1ccc(Br)cc1)c1ccc(C)o1	/	2	/	/	/	/	/
O=C(CCCN1C(=O)/C(=C/c2cccs2)SC1=S)NNC(=O)c1ccncc1	0	8	2	47*	-7	20	1
CC(O)CNC(=O)C1CCN(Cc2ccc(OCc3ccccc3)cc2)CC1 (stereo not drawn)	0	1	-1	2	/	/	/

Source: PubChem BioAssay (several laboratories)
